Source: ChEMBL document CHEMBL1133980, “New inhibitors of the thioredoxin-thioredoxin reductase system based on a naphthoquinone spiroketal natural product lead” (Bioorg Med Chem Lett, 2001)

Legend:
MDA-MB-231 = assay: Ability to inhibit the growth of MDA-MB-231 cell line; assay type: functional, cell-based; settings: Homo sapiens
Summary of the method: (§1)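 MCF-7 (ER+, p53 replete) and MDA-MB-231 (ER−, p53 deficient) human breast cancer cells were seeded at 4000/well and left to attach overnight. They were then exposed to compound (0.1–30 μM) or 0.1% DMSO vehicle for 72 h. Medium was changed to serum-free medium with 0.1% MTT, incubated 3 h in the dark, and cell number read at 540 nm.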

MCF7 = assay: Ability to inhibit the growth of MCF-7 cell line; assay type: functional, cell-based; settings: Homo sapiens; summary of the method: as §1
Thioredoxin reductase [1] = molecular target: T1, Thioredoxin reductase (Homo sapiens, UniProt Q16881+Q9NNW7+Q86VQ6); assay: Inhibition of thioredoxin reductase; assay type: protein assay
Summary of the method: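 Human placental TrxR (final 1.0 μM) in HEPES pH 7.2/EDTA buffer was added to diluted compound. Reaction started with NADPH (final 1 mM) and DTNB (final 10 mM) at 37 °C. A405 for DTNB reduction read every 10 s and initial rates taken. IC50 from five concentrations (0.1–50 μM).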

Thioredoxin reductase [2] = molecular target: T1, Thioredoxin reductase; assay: Inhibition of thioredoxin-1/thioredoxin reductase system; assay type: functional
Summary of the method: (§2)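 Insulin reduction by human placental TrxR plus recombinant human Trx-1 (final 1.0 μM TrxR, 0.8 μM Trx-1) in 100 mM HEPES pH 7.2, 5 mM EDTA with 1 mM NADPH and 2.5 mg/mL bovine insulin, 30 min, 37 °C. Stopped with 6 M guanidine-HCl/Tris pH 8.0/10 mM DTNB; A405 read. IC50 from five concentrations (0.1–50 μM).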

[3] = Compound was tested for its ability to inhibit thioredoxin-1/thioredoxin reductase system; parameters: species or system Homo sapiens; summary of the method: as §2

With O=C1C=CC2(Oc3cccc4cccc(c34)O2)c2cccc(OCc3ccc(-c4cccc(C(F)(F)F)c4)o3)c21 the IC50 (MDA-MB-231) was 5.2 µM, the IC50 (MCF7) was 5.5 µM and the IC50 (Thioredoxin reductase [1]) was > 50 µM. It also gave an IC50 (Thioredoxin reductase [2]) of 42.4 µM.
With COc1cccc2c1C(=O)C=CC21OCCCO1 the IC50 (MDA-MB-231) was 5 µM, the IC50 (MCF7) was 4.4 µM and the IC50 (Thioredoxin reductase [1]) was > 50 µM. It also gave an IC50 (Thioredoxin reductase [2]) of 40.2 µM.
With O=C1C=CC2(Oc3cccc4cccc(c34)O2)c2cccc(OCc3ccc(Cl)cc3)c21 the IC50 (MDA-MB-231) was 8 µM, the IC50 (MCF7) was > 10 µM and the IC50 (Thioredoxin reductase [1]) was > 50 µM. For the same molecule, the IC50 (Thioredoxin reductase [2]) was > 50 µM.
In the case of C/C=C(\C)COc1cccc2c1C(=O)C=CC21Oc2cccc3cccc(c23)O1, the IC50 (MDA-MB-231) is reported as 5.3 µM, the IC50 (MCF7) is reported as 4.3 µM and the IC50 (Thioredoxin reductase [2]) is reported as > 50 µM.
For O=C1C=CC2(Oc3cccc4cccc(c34)O2)c2cccc(OCc3ccccn3)c21, the IC50 (MDA-MB-231) was 2.8 µM, the IC50 (MCF7) was 2 µM and the IC50 (Thioredoxin reductase [1]) was > 50 µM. The IC50 (Thioredoxin reductase [2]) was 41.8 µM.
For O=C1C=CC2(Oc3cccc4cccc(c34)O2)c2cccc(OCc3ccc(-c4cccc(Cl)c4)o3)c21, the IC50 (MDA-MB-231) was > 10 µM, the IC50 (MCF7) was > 10 µM and the IC50 (Thioredoxin reductase [1]) was > 50 µM. The IC50 (Thioredoxin reductase [2]) was > 50 µM.
For C=C(C)COc1cccc2c1C(=O)C=CC21Oc2cccc3cccc(c23)O1, the IC50 (MDA-MB-231) was 8.2 µM, the IC50 (MCF7) was 7.8 µM and the IC50 (Thioredoxin reductase [1]) was > 50 µM. It also gave an IC50 (Thioredoxin reductase [2]) of 4.8 µM.
With C/C=C/COc1cccc2c1C(=O)C=CC21Oc2cccc3cccc(c23)O1 the IC50 (MDA-MB-231) was 2.9 µM, the IC50 (MCF7) was 1.3 µM and the IC50 (Thioredoxin reductase [2]) was > 50 µM.
In the case of O=C1C=CC2(Oc3cccc4cccc(c34)O2)c2cccc(OCc3ccco3)c21, the IC50 (MDA-MB-231) is reported as 2.5 µM, the IC50 (MCF7) is reported as 1.1 µM and the IC50 (Thioredoxin reductase [2]) is reported as > 50 µM.
O=C1C=CC2(Oc3cccc4cccc(c34)O2)C23OC12CCCC3=O (configuration not stated) gave an IC50 (MDA-MB-231) of 3.4 µM, an IC50 (MCF7) of 1.3 µM and an IC50 (Thioredoxin reductase [2]) of 44 µM.
With O=C1[C@@H]2O[C@@H]2C2(Oc3cccc4cccc(c34)O2)[C@@]23O[C@@]12CCCC3=O the IC50 (MDA-MB-231) was 8.2 µM, the IC50 (MCF7) was 4.6 µM and the IC50 (Thioredoxin reductase [2]) was > 50 µM.
For O=C1C=CC2(Oc3cccc4cccc(c34)O2)c2cccc(OCc3ccncc3)c21, the IC50 (MDA-MB-231) was 7.3 µM, the IC50 (MCF7) was 8 µM and the IC50 (Thioredoxin reductase [1]) was > 50 µM. For the same molecule, the IC50 (Thioredoxin reductase [2]) was > 50 µM.
With O=C1C=CC2(Oc3cccc4cccc(c34)O2)c2cccc(OCc3ccc(Br)cc3)c21 the IC50 (MDA-MB-231) was 9.3 µM, the IC50 (MCF7) was > 10 µM and the IC50 (Thioredoxin reductase [1]) was > 50 µM. For the same molecule, the IC50 (Thioredoxin reductase [2]) was > 50 µM.
With O=C1C=CC2(Oc3cccc4cccc(c34)O2)c2cccc(OCc3cccnc3)c21 the IC50 (MDA-MB-231) was 1.4 µM, the IC50 (MCF7) was 1.5 µM and the IC50 (Thioredoxin reductase [1]) was > 50 µM. For the same molecule, the IC50 (Thioredoxin reductase [2]) was > 50 µM.
For O=C1C=CC2(Oc3cccc4cccc(c34)O2)c2cccc(O)c21, the IC50 (MDA-MB-231) was 2.4 µM, the IC50 (MCF7) was 1 µM and the IC50 (Thioredoxin reductase [1]) was 12 µM. For the same molecule, the IC50 (Thioredoxin reductase [2]) was 0.35 µM.
With C=CCOc1cccc2c1C(=O)C=CC21Oc2cccc3cccc(c23)O1 the IC50 (MDA-MB-231) was 2.7 µM, the IC50 (MCF7) was 2 µM and the IC50 (Thioredoxin reductase [1]) was > 50 µM. It also gave an IC50 (Thioredoxin reductase [2]) of 23.2 µM.
With CC/C=C/CCOc1cccc2c1C(=O)C=CC21Oc2cccc3cccc(c23)O1 the IC50 (MDA-MB-231) was 9.2 µM, the IC50 (MCF7) was > 30 µM and the IC50 (Thioredoxin reductase [2]) was > 50 µM.
In the case of O=C1C=CC2(Oc3cccc4cccc(c34)O2)c2cccc(OCc3ccc(-c4ccccc4C(F)(F)F)o3)c21, the IC50 (MDA-MB-231) is reported as 4.9 µM, the IC50 (MCF7) is reported as 5 µM and the IC50 (Thioredoxin reductase [1]) is reported as > 50 µM. The IC50 (Thioredoxin reductase [2]) was > 50 µM.
For COc1cccc(COc2cccc3c2C(=O)C=CC32Oc3cccc4cccc(c34)O2)c1, the IC50 (MDA-MB-231) was 2.7 µM, the IC50 (MCF7) was 2.3 µM and the IC50 (Thioredoxin reductase [2]) was > 50 µM.
In the case of CC(C)=CCOc1cccc2c1C(=O)C=CC21Oc2cccc3cccc(c23)O1, the IC50 (MDA-MB-231) is reported as 3.6 µM, the IC50 (MCF7) is reported as 2 µM and the IC50 (Thioredoxin reductase [2]) is reported as > 50 µM.
In the case of O=C1C=CC2(Oc3cccc4cccc(c34)O2)c2cccc(OCCc3ccccc3)c21, the IC50 (MDA-MB-231) is reported as 4.6 µM, the IC50 (MCF7) is reported as 3.9 µM and the IC50 (Thioredoxin reductase [2]) is reported as > 50 µM.
In the case of O=C1C=CC2(Oc3cccc4cccc(c34)O2)C2=C1CCCC2=O, the IC50 (MDA-MB-231) is reported as 6.4 µM, the IC50 (MCF7) is reported as 3.8 µM and the IC50 (Thioredoxin reductase [2]) is reported as 2.1 µM.
In the case of O=C1C=CC2(Oc3cccc4cccc(c34)O2)C2=C1[C@@H](O)C1C3C=CC(C3)C1[C@H]2O (some centres not stated), the IC50 (MDA-MB-231) is reported as 2.1 µM, the IC50 (MCF7) is reported as 1.3 µM and the IC50 (Thioredoxin reductase [2]) is reported as 8 µM.
For O=C1C=C[C@H](O)[C@@]23O[C@@]12C1(Oc2cccc4cccc(c24)O1)[C@@H]1O[C@@H]1[C@@H]3O, the IC50 (MDA-MB-231) was 2 µM, the IC50 (MCF7) was 1.5 µM and the IC50 (Thioredoxin reductase [1]) was 13.5 µM. It also gave an IC50 (Thioredoxin reductase [2]) of 4.5 µM.
In the case of O=C1C=CC2(Oc3cccc4cccc(c34)O2)c2cccc(OCc3ccc(-c4ccccc4Cl)o3)c21, the IC50 (MDA-MB-231) is reported as > 10 µM, the IC50 (MCF7) is reported as > 10 µM and the IC50 (Thioredoxin reductase [1]) is reported as > 50 µM. For the same molecule, the IC50 (Thioredoxin reductase [2]) was > 50 µM.
In the case of O=C1C=CC2(Oc3cccc4cccc(c34)O2)c2cccc(OC/C=C/c3ccccc3)c21, the IC50 (MDA-MB-231) is reported as 7.5 µM, the IC50 (MCF7) is reported as 7.9 µM and the IC50 (Thioredoxin reductase [2]) is reported as > 50 µM.
In the case of O=C1C=CC2(Oc3cccc4cccc(c34)O2)c2cccc(OCc3ccoc3)c21, the IC50 (MDA-MB-231) is reported as 2 µM, the IC50 (MCF7) is reported as 2 µM and the IC50 (Thioredoxin reductase [1]) is reported as > 50 µM. It also gave an IC50 (Thioredoxin reductase [2]) of 23.2 µM.
With CC(C)=CCC/C(C)=C/COc1cccc2c1C(=O)C=CC21Oc2cccc3cccc(c23)O1 the IC50 (MDA-MB-231) was 2 µM, the IC50 (MCF7) was 4.6 µM and the IC50 [3] was > 50 µM.
In the case of CCCCCCOc1cccc2c1C(=O)C=CC21Oc2cccc3cccc(c23)O1, the IC50 (MDA-MB-231) is reported as 13.6 µM, the IC50 (MCF7) is reported as 13.4 µM and the IC50 (Thioredoxin reductase [2]) is reported as > 50 µM.
Molecule O=C1CCCC2=C1C1(Oc3cccc4cccc(c34)O1)C1OC1C2=O (configuration not stated) has an IC50 (MDA-MB-231) of 23 µM, an IC50 (MCF7) of 4.6 µM and an IC50 (Thioredoxin reductase [2]) of 12.2 µM.
Work on O=C1[C@@H]2O[C@@H]2C2(Oc3cccc4cccc(c34)O2)[C@]23O[C@]12CCCC3=O yielded an IC50 (MDA-MB-231) of 2.9 µM, an IC50 (MCF7) of 2.8 µM and an IC50 (Thioredoxin reductase [2]) of 13.5 µM.
With O=C1C=CC2(OCCO2)c2cccc(O)c21 the IC50 (MDA-MB-231) was 4.3 µM, the IC50 (MCF7) was 4.2 µM and the IC50 (Thioredoxin reductase [1]) was 8.8 µM. It also gave an IC50 (Thioredoxin reductase [2]) of 3.4 µM.
O=C1C=CC2(Oc3cccc4cccc(c34)O2)c2cccc(OCc3ccc(-c4ccc(Br)cc4)o3)c21 gave an IC50 (MDA-MB-231) of 7.8 µM, an IC50 (MCF7) of 5.7 µM and an IC50 (Thioredoxin reductase [1]) of 20.1 µM. The IC50 (Thioredoxin reductase [2]) was 10.2 µM.
With C/C=C(/C)COc1cccc2c1C(=O)C=CC21Oc2cccc3cccc(c23)O1 the IC50 (MDA-MB-231) was 4.5 µM, the IC50 (MCF7) was 1.9 µM and the IC50 (Thioredoxin reductase [2]) was > 50 µM.
With C#CCOc1cccc2c1C(=O)C=CC21Oc2cccc3cccc(c23)O1 the IC50 (MDA-MB-231) was 4.7 µM, the IC50 (MCF7) was 4.3 µM and the IC50 (Thioredoxin reductase [1]) was > 50 µM. For the same molecule, the IC50 (Thioredoxin reductase [2]) was 13.4 µM.
For COc1ccc(COc2cccc3c2C(=O)C=CC32Oc3cccc4cccc(c34)O2)cc1, the IC50 (MDA-MB-231) was 2.2 µM, the IC50 (MCF7) was 0.7 µM and the IC50 (Thioredoxin reductase [1]) was > 50 µM. For the same molecule, the IC50 (Thioredoxin reductase [2]) was > 50 µM.
